Results on 6 molecules are retold here after ChEMBL document CHEMBL1139239, “A series of cationic sterol lipids with gene transfer and bactericidal activity” (Bioorg Med Chem, 2009).

Data set [1] in a line: Toxicity against RBC assessed as hemolytic activity at 2 mM. The class given is cell-based. To be noted: erythrocyte, 2000 µM. In a few lines: (§1)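 Donor whole blood in heparin/ACD was chilled to 4°C, pelleted at 1000g and washed three times in phosphate/NaCl/HEPES buffer, then resuspended in PBS. Cells were mixed 1:1 with serial dilutions in PBS and held 1 h at 37°C, then spun. Diluted supernatant was read at 540 nm against buffer, with percent lysis set against 1% Triton X-100.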

The test system of data set [2] is Bacillus subtilis. The experiment in a line: Antibacterial activity against Bacillus subtilis ATCC 6051 after 20 hrs. Format: functional. In short, it runs like this: (§2)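 Broth microdilution MIC: exponential-phase bacteria at 10^5 to 10^6 CFU/ml in Mueller-Hinton broth. Compound serial dilutions made in PBS and mixed 1:1 by volume with the cells, so broth is 50% v/v. Incubated 20 hours at 37°C, and the minimum inhibitory concentration was recorded.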

The subject of data set [3] is Escherichia coli. The data set can be described thus: Antibacterial activity against Escherichia coli MG1655 after 20 hrs. The class given is functional. In short, it runs like this:
as §2

A short description of data set [4]: Therapeutic index, ratio of MHC for RBC to MIC for Bacillus subtilis ATCC 6051. To be noted: red blood cells (RBC); read-out: TI. In short, it runs like this: (§3)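 Ratio of MHC to MIC. MIC: exponential-phase B. subtilis ATC6051 or E. coli MG1655 at 10^5–10^6 CFU/ml in Mueller-Hinton broth, mixed 1:1 with serial dilutions in PBS (50% v/v broth), 20 h at 37°C. MHC: lowest concentration giving ≥2% lysis of washed donor red cells after 1 h at 37°C.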

The nature of data set [5]: Therapeutic index, ratio of MHC for RBC to MIC for Escherichia coli MG1655. Conditions: red blood cells (RBC); read-out: TI. In short, it runs like this: as §3
The nature of data set [6]: Toxicity against RBC assessed as hemolytic activity. To be noted: erythrocyte. Format: cell-based. In short, it runs like this: as §1
Data set [7] deals with Escherichia coli. The experiment in a line: Antibacterial activity against Escherichia coli MG1655 at 20 uM after 4 hrs. The class given is functional, organism-based. To be noted: 50 uM, in the assay text read “50 uM” for “20 uM”. In a few lines:
(§4)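 Killing assay: exponential-phase bacteria suspended in PBS at 10^5–10^6 CFU/ml and preincubated for 1 hour at 37°C. Compound added and exposure lasted 4 hours. Samples were taken, diluted in four ten-fold steps in PBS and plated on agar overnight at 37°C. Colonies were counted manually and averages plotted on a log scale.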

The subject of data set [8] is Bacillus subtilis. The data set can be described thus: Antibacterial activity against Bacillus subtilis ATCC 6051 at 20 uM after 4 hrs. Format: functional, organism-based. To be noted: ATC6051. In a few lines:
as §4

Data set [9] is described as follows: Toxicity against RBC assessed as hemolytic activity at 1 to 2 mM. Format: cell-based, Erythrocyte. Conditions: red blood cells (RBC); read-out: Activity. In a few lines: as §1
Data set [10] is described as follows: Toxicity against bovine BAEC cells. Format: cell-based, Bos taurus. To be noted: cattle. In short, it runs like this: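 Bovine aortic endothelial cells, passage 4–15, grown in DMEM with 10% FBS. Lipoplexes made with or without DOPE at several charge ratios up to 12 were added in serum-free OptiMem for 2 h at 37°C, then replaced with growth medium. About 20 h later, viability was read as ATP luminescence (CellTiter-Glo, 30 min), normalised to naked plasmid DNA, n = 8.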

Values after ≈ are worked out from the molar mass of the structure shown. Active and inactive are the calls of the source. The calls are words filed in the database; no cut-off is given here.

For the molecule `C[C@H](CCC(=O)NCCCNCCCCNCCCNC(=O)CC[C@H](C)[C@@H]1CC[C@@H]2[C@@H]3[C@@H](C[C@@H](O)[C@]21C)[C@]1(C)CC[C@H](O)C[C@@H]1C[C@@H]3O)[C@H]1CC[C@H]2[C@@H]3[C@H](O)C[C@@H]4C[C@H](O)CC[C@]4(C)[C@H]3C[C@H](O)[C@]12C`, the Activity entry in [1] is “Toxic”. Moreover, the minimal inhibitory concentration (MIC) (usually the lowest concentration that inhibits growth of the organism) in [2] (ATC6051, 20 h) was 4 µM (≈ 3.93 µg/mL); in data set [3] (MG1655, 20 h), 16 µM (≈ 15.7 µg/mL). For the same molecule, the selectivity ratio was found to be 61 in data set [4] and 15 in [5]. Moreover, the MHC in data set [6] stood at 250 µM.
For `C[C@H](CCC(=O)NCCCNCCCCNCCCN)[C@H]1CCC2=C3CC[C@@H]4C[C@H](O)CC[C@]4(C)[C@H]3C[C@H](O)[C@@]21C`, the outcome in data set [7] and in data set [8] was Active. In addition, the minimum inhibitory concentration (MIC) came out at 28 µM (≈ 16.1 µg/mL) in data set [2] (ATC6051, 20 h) and 111 µM (≈ 63.8 µg/mL) in [3] (MG1655, 20 h). The results for the selectivity ratio in data set [4] and in data set [5] were 18 and 5, respectively. Besides, the hemolysis at up to 2000 µM in [9] stood at 30%. For the same molecule, in [6], the MHC amounted to 500 µM.
As for `C[C@H](CCC(=O)NCCCNCCCCNCCCN)[C@H]1CC[C@H]2[C@@H]3CC[C@@H]4C[C@H](O)CC[C@]4(C)[C@H]3CC[C@]12C`, the outcome in [7] and in [8] was Active. The MIC in [2] (ATC6051, 20 h) worked out at 57 µM (≈ 32 µg/mL); in [3] (MG1655, 20 h), 228 µM (≈ 128 µg/mL). For the same molecule, the selectivity ratio in [4] is 9; in data set [5], 2. In addition, the hemolysis at up to 2000 µM in data set [9] was 30%. In [6], the MHC is 500 µM.
With `C[C@H](CCC(=O)NCCCNCCCCNCCCN)[C@H]1CC[C@H]2[C@@H]3CC=C4C[C@@H](O)CC[C@]4(C)[C@H]3CC[C@]12C`, the MIC turned out to be 57 µM (≈ 31.9 µg/mL) in [2] (ATC6051, 20 h) and 115 µM (≈ 64.3 µg/mL) in data set [3] (MG1655, 20 h). In addition, the selectivity ratio worked out at 18 in data set [4] and 9 in [5]. Also, the hemolysis at up to 2000 µM in [9] is 30%. For the same molecule, in data set [10], the Activity result is on record as “Toxic”. Besides, in [6], the MHC stood at 1000 µM.
For the molecule POLYMYXIN B, the results for the MIC in data set [2] (ATC6051) and in data set [3] were 1 µM and 6 µM, respectively.
As for `C[C@H](CCC(=O)NCCCNCCCCNCCCN)[C@H]1CC[C@H]2[C@@H]3[C@H](O)C[C@@H]4C[C@H](O)CC[C@]4(C)[C@H]3C[C@H](O)[C@]12C`, the MIC in [2] (ATC6051, 20 h) is greater than 432 µM; in data set [3] (MG1655, 20 h) it was greater than 432 µM. Moreover, the selectivity ratio in data set [4] and in [5] was less than 1 throughout. Also, the hemolysis at up to 2000 µM in data set [9] is 30%. The MHC in data set [6] was 500 µM.
